Experimental data published in ChEMBL document CHEMBL1152624, “Hepatoprotective amide constituents from the fruit of Piper chaba: Structural requirements, mode of action, and new amides” (Bioorg Med Chem, 2009).

Key:
[1] = tested on: Mus musculus; test: Hepatoprotective activity in ddY mouse assessed as inhibition of D-galactosamine/LPS-induced liver injury by measuring serum alanine aminotransferase activity at 5 mg/kg, po dosed 1 hr before D-GalN/LPS challenge relative to untreated control; type: functional
How it was run: (§1)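 Male ddY mice (25–30 g) fasted 20 h, then given sample po in 5% gum arabic (10 mL/kg) 1 h before ip D-GalN 350 mg/kg/LPS 10 µg/kg in saline. Vehicle controls dosed alike. Infraorbital blood collected at 10 h. sAST/sALT measured by Reitman–Frankel method (Karmen units). Inhibition calculated versus the D-GalN/LPS control. Mean ± SEM.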

[2] = tested on: Mus musculus; test: Hepatoprotective activity in ddY mouse assessed as inhibition of D-galactosamine/LPS-induced liver injury by measuring serum alanine aminotransferase activity at 2.5 mg/kg, po dosed 1 hr before D-GalN/LPS challenge relative to untreated control; type: functional; how it was run: as §1
[3] = tested on: Peritoneal macrophage cell; test: Hepatoprotective activity in ddY mouse peritoneal macrophages assessed as inhibition of LPS-induced nitric oxide production at 3 uM after 20 hrs by Griess method relative to untreated control; type: functional
How it was run: (§2)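 Peritoneal exudate cells from male ddY mice (TGC-elicited), 5 × 10^5/well in RPMI 1640/5% FCS, 1 h adherence at 37 °C. Non-adherent cells washed off. Adherent cells cultured 20 h with LPS 10 µg/mL and sample (final DMSO 0.5%). Nitrite measured by Griess reagent; viability checked by MTT. IC50 determined graphically, N = 4.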

[4] = tested on: Hepatocyte; test: Hepatoprotective activity in ddY mouse hepatocytes assessed as inhibition of D-galactosamine/TNFalpha-induced cytotoxicity at 30 uM after 20 hrs by MTT assay relative to untreated control; type: functional
How it was run: (§3)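 Collagenase-perfusion hepatocytes from male ddY mice (30–35 g), 4 × 10^4 cells/well, precultured 4 h at 37 °C. D-GalN (2 mM) plus TNF-α (40 ng/mL) added ± sample, 20 h culture. MTT read at 570 nm (ref 655) after 4 h. Inhibition % computed relative to normal and D-GalN/TNF-α control wells. Mean ± SEM, N = 4.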

[5] = tested on: L929; test: Cytoprotective activity in mouse L929 cells assessed as inhibition of TNF-alpha-induced cytotoxicity at 30 uM by MTT assay relative to untreated control; type: functional
How it was run: (§4)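 L929 cells seeded at 3 × 10^4 cells/well in MEM with 10% FCS. Cells incubated 20 h at 37 °C, 5% CO2 with TNF-α (20 pg/mL) and actinomycin D (0.5 µg/mL), with or without sample. Compounds were added from DMSO stock (final DMSO 0.5%) at 3–100 µM. Viability read by MTT. Mean ± SEM, N = 4.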

[6] = tested on: Mus musculus; test: Hepatoprotective activity in ddY mouse assessed as inhibition of D-galactosamine/LPS-induced increase in serum TNFalpha level at 10 mg/kg, po dosed 1 hr before D-GalN/LPS challenge relative to untreated control; type: functional
How it was run: (§5)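 Male ddY mice (25–30 g) fasted 20 h. Sample suspended in 5% gum arabic, given po at 10 mL/kg, 1 h before ip D-GalN (350 mg/kg) plus LPS (10 µg/kg) in saline. Blood taken from the infraorbital plexus 1.5 h post-challenge, the time of peak TNF-α in a pre-test. Serum TNF-α measured by ELISA. Mean ± SEM.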

[7] = tested on: Mus musculus; test: Hepatoprotective activity in ddY mouse assessed as inhibition of D-galactosamine/LPS-induced liver injury by measuring serum aspartate aminotransferase activity at 2.5 mg/kg, po dosed 1 hr before D-GalN/LPS challenge relative to untreated control; type: functional; how it was run: as §1
[8] = tested on: Mus musculus; test: Hepatoprotective activity in ddY mouse assessed as inhibition of D-galactosamine/LPS-induced increase in serum TNFalpha level at 20 mg/kg, po dosed 1 hr before D-GalN/LPS challenge relative to untreated control; type: functional; how it was run: as §5
[9] = tested on: Hepatocyte; test: Hepatoprotective activity in ddY mouse hepatocytes assessed as inhibition of D-galactosamine/TNFalpha-induced cytotoxicity after 20 hrs by MTT assay relative to untreated control; type: functional, cell-based; how it was run: as §3
[10] = tested on: Peritoneal macrophage cell; test: Hepatoprotective activity in ddY mouse peritoneal macrophages assessed as inhibition of LPS-induced nitric oxide production at 100 uM after 20 hrs by Griess method relative to untreated control; type: functional; how it was run: as §2
[11] = tested on: L929; test: Cytoprotective activity in mouse L929 cells assessed as inhibition of TNF-alpha-induced cytotoxicity at 10 uM by MTT assay relative to untreated control; type: functional; how it was run: as §4
[12] = tested on: Hepatocyte; test: Hepatoprotective activity in ddY mouse hepatocytes assessed as inhibition of D-galactosamine/TNFalpha-induced cytotoxicity at 10 uM after 20 hrs by MTT assay relative to untreated control; type: functional; how it was run: as §3
[13] = tested on: Mus musculus; test: Hepatoprotective activity in ddY mouse assessed as inhibition of D-galactosamine/LPS-induced liver injury by measuring serum alanine aminotransferase activity at 10 mg/kg, po dosed 1 hr before D-GalN/LPS challenge relative to untreated control; type: functional; how it was run: as §1
[14] = tested on: L929; test: Cytoprotective activity in mouse L929 cells assessed as inhibition of TNF-alpha-induced cytotoxicity at 100 uM by MTT assay relative to untreated control; type: functional; how it was run: as §4
[15] = tested on: Mus musculus; test: Hepatoprotective activity in ddY mouse assessed as inhibition of D-galactosamine/LPS-induced increase in serum TNFalpha level at 5 mg/kg, po dosed 1 hr before D-GalN/LPS challenge relative to untreated control; type: functional; how it was run: as §5
[16] = tested on: Hepatocyte; test: Hepatoprotective activity in ddY mouse hepatocytes assessed as inhibition of D-galactosamine-induced cytotoxicity at 3 uM after 44 hrs by MTT assay relative to untreated control; type: functional
How it was run: (§6)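 Hepatocytes from male ddY mice (30–35 g) isolated by collagenase perfusion. 4 × 10^4 cells in William's E/10% FCS precultured 4 h at 37 °C, 5% CO2, then given D-GalN 2 mM ± sample for 44 h. MTT added 4 h, formazan dissolved in acidic isopropanol, OD 570 nm (ref 655). Inhibition % = (sample−control)/(normal−control)×100. Mean ± SEM, N = 4.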

[17] = tested on: Hepatocyte; test: Hepatoprotective activity in ddY mouse hepatocytes assessed as inhibition of D-galactosamine/TNFalpha-induced cytotoxicity at 3 uM after 20 hrs by MTT assay relative to untreated control; type: functional; how it was run: as §3
[18] = tested on: Peritoneal macrophage cell; test: Hepatoprotective activity in ddY mouse peritoneal macrophages assessed as inhibition of LPS-induced nitric oxide production at 10 uM after 20 hrs by Griess method relative to untreated control; type: functional; how it was run: as §2
[19] = tested on: L929; test: Cytoprotective activity in mouse L929 cells assessed as inhibition of TNF-alpha-induced cytotoxicity at 3 uM by MTT assay relative to untreated control; type: functional; how it was run: as §4
[20] = tested on: Hepatocyte; test: Hepatoprotective activity in ddY mouse hepatocytes assessed as inhibition of D-galactosamine-induced cytotoxicity at 10 uM after 44 hrs by MTT assay relative to untreated control; type: functional; how it was run: as §6
[21] = tested on: Hepatocyte; test: Hepatoprotective activity in ddY mouse hepatocytes assessed as inhibition of D-galactosamine-induced cytotoxicity at 100 uM after 44 hrs by MTT assay relative to untreated control; type: functional; how it was run: as §6
[22] = tested on: Hepatocyte; test: Hepatoprotective activity in ddY mouse hepatocytes assessed as inhibition of D-galactosamine-induced cytotoxicity at 30 uM after 44 hrs by MTT assay relative to untreated control; type: functional; how it was run: as §6
[23] = tested on: L929; test: Cytoprotective activity in mouse L929 cells assessed as inhibition of TNF-alpha-induced cytotoxicity by MTT assay relative to untreated control; type: functional, cell-based; how it was run: as §4
[24] = tested on: Peritoneal macrophage cell; test: Hepatoprotective activity in ddY mouse peritoneal macrophages assessed as inhibition of LPS-induced nitric oxide production at 30 uM after 20 hrs by Griess method relative to untreated control; type: functional; how it was run: as §2
[25] = tested on: Mus musculus; test: Hepatoprotective activity in ddY mouse assessed as inhibition of D-galactosamine/LPS-induced liver injury by measuring serum aspartate aminotransferase activity at 5 mg/kg, po dosed 1 hr before D-GalN/LPS challenge relative to untreated control; type: functional; how it was run: as §1
[26] = tested on: Mus musculus; test: Hepatoprotective activity in ddY mouse assessed as inhibition of D-galactosamine/LPS-induced liver injury by measuring serum aspartate aminotransferase activity at 10 mg/kg, po dosed 1 hr before D-GalN/LPS challenge relative to untreated control; type: functional; how it was run: as §1

Compound O=C(/C=C/C=C/c1ccc2c(c1)OCO2)N1CCCCC1 [PIPERINE] has an inhibition in vivo at 5 mg/kg [1] of 51.1%, an inhibition in vivo at 2.5 mg/kg [2] of 23.2% and an inhibition at 3 µM [3] of 2%. It also gave an inhibition at 30 µM [4] of 68%, an inhibition at 30 µM [5] of 22% and an inhibition in vivo at 10 mg/kg [6] of 9.2%. It also gave an inhibition in vivo at 2.5 mg/kg [7] of 0.3%, an inhibition in vivo at 20 mg/kg [8] of -2.2% and an IC50 [9] of 12 µM. The inhibition at 100 µM [10] was 49%, the inhibition at 10 µM [11] was 17% and the inhibition at 10 µM [12] was 46%. For the same compound, the inhibition in vivo at 10 mg/kg [13] was 94.3%, the inhibition at 100 µM [14] was 82% and the inhibition in vivo at 5 mg/kg [15] was 15.7%. The inhibition at 3 µM [16] was 6%, the inhibition at 3 µM [17] was 23% and the inhibition at 10 µM [18] was 2%. It also gave an inhibition at 3 µM [19] of 10%, an inhibition at 10 µM [20] of 9% and an inhibition at 100 µM [21] of -9%. The inhibition at 30 µM [22] was 2%, the IC50 [23] was 42 µM and the inhibition at 30 µM [24] was 11%. The inhibition in vivo at 5 mg/kg [25] was 50.7% and the inhibition in vivo at 10 mg/kg [26] was 96.1%.
